Measurements published in ChEMBL document CHEMBL3865800, “Design, synthesis and biological evaluation of 4-anilinoquinazoline derivatives as new c-myc G-quadruplex ligands” (Eur J Med Chem, 2016).
Calls of active or inactive are those of the source. The rule behind the calls is not given here.

How the values were obtained:
[1] = Cell cycle arrest in human HeLa cells assessed as accumulation at G2/M phase after 12 hrs by propidium iodide based FACS analysis (reference value: 46.1 %); assay type: functional
[2] = Cell cycle arrest in human HeLa cells assessed as accumulation at S phase after 12 hrs by propidium iodide based FACS analysis (reference value: 23.1 %); assay type: functional
HeLa [3] = assay: Binding affinity to c-myc G-quadruplex DNA in human HeLa cells assessed as inhibition of c-myc transcription after 3 hrs by RT-PCR analysis; assay type: cell-based
In short: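 HeLa (2×10^5/well) treated 3 h with 1.25–10 μM or DMSO; total RNA oligo-dT primed, M-MLV reverse transcribed (70 °C 10 min; 42 °C 1 h; 70 °C 15 min); c-myc and β-actin (internal control) amplified by real-time PCR, products run on 1.5% agarose.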

[4] = Cell cycle arrest in human HeLa cells assessed as accumulation at G0/G1 phase after 12 hrs by propidium iodide based FACS analysis (reference value: 30.8 %); assay type: functional
[5] = Binding affinity to biotinylated 5'-Pu22-3'-labelled c-myc G-quadruplex DNA (unknown origin) after 240 secs by SPR assay
In short: (§1)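 SPR: biotinylated Pu22 and biotinylated duplex folded in 50 mM Tris-HCl pH 7.4, 150 mM KCl, 0.005% Tween20, captured (~1000 RU) on separate flow cells with a blank reference; ligand 0.0625–10 μM in running buffer, 240 s association then 240 s dissociation at 25 °C; equilibrium KD derived.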

[6] = Binding affinity to 5'-FPu22T-3'-labelled c-myc G-quadruplex DNA (unknown origin) assessed as change in melting temperature at 2 uM in presence ds26 DNA of by FRET assay
In short: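 FRET melting of 0.4 μM labelled FPu22T with ligand 2.0 μM, alone or with 10-fold (4 μM), 50-fold (20 μM) or 100-fold (40 μM) excess unlabelled duplex ds26 as competitor; Tris-HCl 10 mM pH 7.4 with 10 or 60 mM KCl; ex 470/em 530 nm read every 1 °C from 37–99 °C, 30 s hold; ΔTm = Tm(DNA+ligand) − Tm(DNA).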

[7] = Cell cycle arrest in human HeLa cells assessed as accumulation at G0/G1 phase at 2.5 uM after 48 hrs by propidium iodide based FACS analysis (reference value: 35.9 %); assay type: functional
[8] = Cell cycle arrest in human HeLa cells assessed as accumulation at G2/M phase at 2.5 uM after 48 hrs by propidium iodide based FACS analysis (reference value: 33.7 %); assay type: functional
[9] = Cell cycle arrest in human HeLa cells assessed as accumulation at G0/G1 phase after 48 hrs by propidium iodide based FACS analysis (reference value: 30.8 %); assay type: functional
[10] = Binding affinity to 5'-Pu22-3' c-myc G-quadruplex DNA (unknown origin) assessed as maintainance of parallel c-myc G-quadruplex conformation at 2 equiv after 6 hrs in presence of KCl by CD-spectroscopic analysis
In short: (§2)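 Pu22 at 3 μM final in 10 mM Tris-HCl buffer with ligand at 2 equiv, with 100 mM KCl or without KCl; heated 95 °C 5 min, slowly cooled, held ≥6 h; CD spectra 230–330 nm, 1 mm quartz cell, 1 nm bandwidth and step, 0.5 s/point, average of two scans.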

[11] = Binding affinity to F10T duplex DNA (unknown origin) assessed as change in melting temperature by FRET assay
In short: (§3)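 Fluorescence melting on real-time PCR instrument; 0.4 μM labelled oligonucleotide (FPu22T or duplex-forming F10T), ligand 2.0 μM, in 10 mM Tris-HCl pH 7.4 with 10 or 60 mM KCl; ex 470/em 530 nm at 1 °C steps over 37–99 °C, 30 s equilibration each; ΔTm = Tm(DNA+ligand) − Tm(DNA).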

[12] = Cytotoxicity against mouse primary mesangial cells assessed as reduction in cell viability after 48 hrs by MTT assay; assay type: toxicity
[13] = Selectivity ratio of Kd for double stranded DNA (unknown origin) to Kd for biotinylated 5'-Pu22-3'-labelled c-myc G-quadruplex DNA
[14] = Cell cycle arrest in human HeLa cells assessed as accumulation at G2/M phase at 1.25 uM after 48 hrs by propidium iodide based FACS analysis (reference value: 33.7 %); assay type: functional
[15] = Cell cycle arrest in human HeLa cells assessed as accumulation at S phase after 24 hrs by propidium iodide based FACS analysis (reference value: 23.1 %); assay type: functional
[16] = Binding affinity to biotinylated double stranded DNA (unknown origin) after 240 secs by SPR assay; in short: as §1
[17] = Binding affinity to 5'-FPu22T-3'-labelled c-myc G-quadruplex DNA (unknown origin) assessed as change in melting temperature by FRET assay; in short: as §3
[18] = Cell cycle arrest in human HeLa cells assessed as accumulation at G0/G1 phase at 5 uM after 48 hrs by propidium iodide based FACS analysis (reference value: 35.9 %); assay type: functional
[19] = Cell cycle arrest in human HeLa cells assessed as accumulation at S phase at 2.5 uM after 48 hrs by propidium iodide based FACS analysis (reference value: 28.6 %); assay type: functional
[20] = Cytotoxicity against human CA46 cells assessed as reduction in cell viability after 48 hrs by MTT assay; assay type: functional, cell-based; details: CA46, 48 h
[21] = Drug uptake in human HeLa cells at 10 uM after 48 hrs
Mus musculus = species: Mus musculus; assay: Cytotoxicity against mouse primary mesangial cells assessed as cell growth inhibition at 1.25 to 10 uM after 80 hrs by RTCA assay; assay type: toxicity, cell-based
[22] = Cell cycle arrest in human HeLa cells assessed as accumulation at G0/G1 phase after 24 hrs by propidium iodide based FACS analysis (reference value: 30.8 %); assay type: functional
HeLa [23] = assay: Binding affinity to c-myc G-quadruplex DNA in human HeLa cells assessed as reduction in c-myc gene expression at 1.25 to 10 uM after 6 hrs by Western blot analysis; assay type: cell-based
In short: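 HeLa treated 6 h at 0–10 μM; lysates BCA-quantified, 20 μg protein on 12% SDS–PAGE, transferred to nitrocellulose, blocked in 5% BSA/TBS-Tween; probed with anti-c-myc and anti-GAPDH (loading control), HRP secondary, chemiluminescent detection.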

[24] = Cytotoxicity against human A549 cells assessed as reduction in cell viability after 48 hrs by MTT assay; assay type: functional, cell-based; details: A549, 48 h
[25] = Cell cycle arrest in human HeLa cells assessed as accumulation at S phase at 1.25 uM after 48 hrs by propidium iodide based FACS analysis (reference value: 28.6 %); assay type: functional
[26] = Cytotoxicity against human HeLa cells assessed as reduction in cell viability after 48 hrs by MTT assay; assay type: functional, cell-based
[27] = Cell cycle arrest in human HeLa cells assessed as accumulation at S phase after 48 hrs by propidium iodide based FACS analysis (reference value: 23.1 %); assay type: functional
HeLa [28] = assay: Cytotoxicity against human HeLa cells assessed as cell growth inhibition at 1.25 to 10 uM after 80 hrs by RTCA assay; assay type: functional, cell-based
[29] = Cell cycle arrest in human HeLa cells assessed as accumulation at G2/M phase after 24 hrs by propidium iodide based FACS analysis (reference value: 46.1 %); assay type: functional
[30] = Cell cycle arrest in human HeLa cells assessed as accumulation at G2/M phase after 48 hrs by propidium iodide based FACS analysis (reference value: 46.1 %); assay type: functional
[31] = Cell cycle arrest in human HeLa cells assessed as accumulation at G0/G1 phase at 1.25 uM after 48 hrs by propidium iodide based FACS analysis (reference value: 35.9 %); assay type: functional
[32] = Cell cycle arrest in human HeLa cells assessed as accumulation at G2/M phase at 5 uM after 48 hrs by propidium iodide based FACS analysis (reference value: 33.7 %); assay type: functional
[33] = Cell cycle arrest in human HeLa cells assessed as accumulation at S phase at 5 uM after 48 hrs by propidium iodide based FACS analysis (reference value: 28.6 %); assay type: functional
[34] = Cytotoxicity against human Raji cells assessed as reduction in cell viability after 48 hrs by MTT assay; assay type: functional, cell-based
[35] = Binding affinity to 5'-Pu22-3' c-myc G-quadruplex DNA (unknown origin) assessed as induction of parallel c-myc G-quadruplex conformation at 2 equiv after 6 hrs in absence of KCl by CD-spectroscopic analysis; in short: as §2

Compound: CCN(CC)CCC(=O)Nc1ccc(Nc2nc(-c3ccccc3NC(=O)CCN(CC)CC)nc3ccccc23)cc1
- Activity [1]: 38.8%
- Activity [2]: 19.4%
- inhibition (HeLa [3]): Dose-dependent effect
- Activity [4]: 41.8%
- Kd [5]: 0.21 µM
- Activity [6]: Active
- Activity [7]: 48.9%
- Activity [8]: 18.4%
- Activity [9]: 61.1%
- Activity [10]: Active
- ΔTm [11]: 0.8 °C
- IC50 at 48 h [12]: 13.1 µM
- Selectivity ratio [13]: > 47.6
- Activity [14]: 22.2%
- Activity [15]: 18.4%
- Kd [16]: > 10 µM
- ΔTm [17]: 19.6 °C
- Activity [18]: 54.8%
- Activity [19]: 30.2%
- IC50 [20]: 6.5 µM
- Drug uptake [21]: Active
- Activity (Mus musculus): Non-Toxic
- Activity [22]: 43.5%
- inhibition (HeLa [23]): Active
- IC50 [24]: 5.9 µM
- Activity [25]: 26.4%
- IC50 [26]: 4.4 µM
- Activity [27]: 16.8%
- growth inhibition (GI) (HeLa [28]): Active
- Activity [29]: 38.1%
- Activity [30]: 22.1%
- Activity [31]: 48.4%
- Activity [32]: 12.7%
- Activity [33]: 29%
- IC50 [34]: 3.1 µM
- Activity [35]: Active
